Screen size: about 330,000 compounds; about 2,400 (0.73%) were called active. The calls were made as follows: active = inhibition of at least 40% at 20 µM; inactive = the rest. The entries come from a sample that favours actives as a whole.
molecular target: Apoptotic protease-activating factor 1 (Homo sapiens) (UniProt O14727); assay: blockers of Apaf-1-driven caspase-3 activation – biochemical, DEVD-Rh110 fluorescence, uHTS, primary screen (AID 489030); conditions: reconstituted apoptosome caspase-3 activity, at 20 µM, active compounds read high;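 also: plate controls were DMSO wells for no effect and DEVD-CHO caspase inhibitor wells for full effect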
Sequence (O14727 whole entry, looked up): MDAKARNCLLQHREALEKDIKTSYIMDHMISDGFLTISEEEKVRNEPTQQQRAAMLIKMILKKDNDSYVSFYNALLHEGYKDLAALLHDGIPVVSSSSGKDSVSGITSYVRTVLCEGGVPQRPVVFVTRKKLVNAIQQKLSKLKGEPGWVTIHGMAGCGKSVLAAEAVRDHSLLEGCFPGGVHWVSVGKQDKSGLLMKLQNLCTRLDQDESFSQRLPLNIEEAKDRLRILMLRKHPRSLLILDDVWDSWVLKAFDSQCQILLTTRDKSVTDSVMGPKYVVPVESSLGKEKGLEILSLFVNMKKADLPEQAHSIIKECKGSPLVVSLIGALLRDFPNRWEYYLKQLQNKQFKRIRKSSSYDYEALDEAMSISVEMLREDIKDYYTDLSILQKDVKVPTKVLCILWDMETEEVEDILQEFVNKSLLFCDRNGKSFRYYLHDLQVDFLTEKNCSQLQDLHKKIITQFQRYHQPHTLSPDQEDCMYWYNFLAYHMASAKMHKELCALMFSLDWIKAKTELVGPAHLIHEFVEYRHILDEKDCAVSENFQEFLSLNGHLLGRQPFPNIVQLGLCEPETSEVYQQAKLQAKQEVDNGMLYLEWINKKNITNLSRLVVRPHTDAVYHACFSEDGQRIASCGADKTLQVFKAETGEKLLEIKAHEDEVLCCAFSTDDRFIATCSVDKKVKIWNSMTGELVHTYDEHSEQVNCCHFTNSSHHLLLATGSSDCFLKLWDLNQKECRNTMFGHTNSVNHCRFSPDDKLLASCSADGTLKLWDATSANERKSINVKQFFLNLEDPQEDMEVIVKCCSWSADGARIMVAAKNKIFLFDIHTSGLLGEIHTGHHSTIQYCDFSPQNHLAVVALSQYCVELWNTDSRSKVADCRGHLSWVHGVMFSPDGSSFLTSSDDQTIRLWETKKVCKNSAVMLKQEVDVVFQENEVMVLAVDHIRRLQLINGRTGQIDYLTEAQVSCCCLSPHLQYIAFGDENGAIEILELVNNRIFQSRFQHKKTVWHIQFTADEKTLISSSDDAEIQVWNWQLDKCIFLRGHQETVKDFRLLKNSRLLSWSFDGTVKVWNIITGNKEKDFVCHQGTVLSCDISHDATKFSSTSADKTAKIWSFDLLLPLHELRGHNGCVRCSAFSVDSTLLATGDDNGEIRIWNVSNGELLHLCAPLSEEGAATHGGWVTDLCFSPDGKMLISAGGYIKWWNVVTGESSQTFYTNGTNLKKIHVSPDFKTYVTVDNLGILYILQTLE
Summary of the method: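 Assay system: Apoptosome proteins | Medium: pH 7.5 Hepes buffer with CHAPS, BSA, DTT | Also added: Cytochrome c and DEVD-Rh110 substrate | Times: 30 min plus 50 min, RT | Detection: Rhodamine 110 fluorescence at Ex 480/Em 540 nm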

| SMILES | inhibition |
| --- | --- |
| CCOc1ccc(CN(CCCl)CCCl)cc1C(=O)OC | -1.62% (inactive) |
| COC(=O)C1=C(c2ccc(F)cc2F)C[C@@H]2CC[C@H]1N2C(=O)NC1CC1 | 3.15% (inactive) |
| CCCCCn1c(=O)c(C(=O)Nc2c(C)n(C)n(-c3ccccc3)c2=O)c(O)c2ccccc21 | 46.4% (active) |
| CCCCCn1c(=O)c(C(=O)NCc2ccccc2)c(O)c2ccccc21 | -34.9% (inactive) |
| CCc1nc2ccccc2c(=O)n1-c1cccc(OC)c1 | -11.3% (inactive) |
| CN(C)C(=O)Oc1ccc(NC(=O)N2CCOCC2)cc1 | -15% (inactive) |
| CC/C(=N\NC(=O)c1ccccc1O)c1c(O)n(Cc2ccccc2)c(=O)[nH]c1=O | -8.27% (inactive) |
| CC(C)c1c(CN(C)C(C)Cc2ccccc2)n(C)n(-c2ccccc2)c1=O (stereo not given) | 9.08% (inactive) |
| CCCCn1c(=O)c(C(=O)Nc2ccccc2Cl)c(O)c2ccccc21 | -6.34% (inactive) |
| CC(=C1C(=O)c2ccccc2C1=O)N1CCN(CCN=Cc2c(O)n(C)c(=O)n(C)c2=O)CC1 | 1.31% (inactive) |
| O=C(Cc1ccc(Cl)cc1)NCCN1CCN(C(=O)Cc2ccc(Cl)cc2)CC1 | -6.49% (inactive) |
| CC(=O)NC(=O)NC(C)Cc1ccccc1 (stereo not given) | -10.3% (inactive) |
| CC(Cc1ccccc1)NC=O (stereo not given) | 5.78% (inactive) |
| COC(=O)CN1C(=O)C2(C(C(=O)OC)=C(N)Oc3ccccc32)C2=C1CC(C)(C)CC2=O (stereo not given) | -21% (inactive) |
| Cc1cccc(-n2c(O)c(/C=N/N3CCOCC3)c(=O)[nH]c2=S)c1 | 3.6% (inactive) |
| CCOC(=O)c1c(N)n(CCN2CCOCC2)c2nc3ccccc3nc12 | -3.48% (inactive) |
| CNCC(O)c1cc(F)c(OCc2ccccc2)c(OCc2ccccc2)c1F (stereo not given) | 45.9% (active) |
| c1ccc2sc(N3CCNCC3)nc2c1 | -11.3% (inactive) |
| CCOC(=O)C(O)(c1ccc(NC(=O)c2ccco2)c(OC)c1)C(F)(F)F (stereo not given) | 5.81% (inactive) |
| C=CCN1C(=O)NC(=O)/C(=C/c2ccc(OCC(=O)Nc3ccc(C)cc3)cc2)C1=O | 8.4% (inactive) |
| COc1cc(Cn2c(N)c(C(=O)NCc3ccco3)c3nc4ccccc4nc32)cc(OC)c1OC | 96.1% (active) |
| COC(=O)C1=C(c2ccccc2)C[C@@H]2CC[C@H]1N2C(=O)NCc1ccco1 | 3.27% (inactive) |
| CC(Cc1ccccc1)NCCC(c1ccccc1)c1ccccc1 (stereo not given) | 41.5% (active) |
| CNC(=O)N(C)c1nnc(C(C)(C)C)s1 | -10.6% (inactive) |
| CCCCCCCCCCCCn1ccc(=N)cc1 | 43.9% (active) |
| Cn1c(O)c(C=NCCN2CCNCC2)c(=O)n(C)c1=O | 6.24% (inactive) |
| CCOC(=O)c1c(N)n(Cc2ccccc2)c2nc3ccccc3nc12 | 79.9% (active) |
| CCCn1c(C(=O)c2ccccc2OC)nc2ccccc21 | 6.27% (inactive) |
| CN(C)/C=C(\C=[N+](C)C)c1[nH]ncc1[N+](=O)[O-] | -1.23% (inactive) |
| COC(=O)C1=C(c2c(C)noc2C)C[C@@H]2CC[C@H]1N2C(=O)NCc1ccc2c(c1)OCO2 | 1.57% (inactive) |

Reference: PubChem BioAssay AID489030 (Sanford-Burnham Center for Chemical Genomics, 2010)
